Active and inactive are the calls of the source. No cut-off for these calls is given here.
Experiments:
[1] = tested on: Mus musculus; assay: Neuroleptic activity in ip dosed ICR-DUB mouse assessed as survival administered 1 hr prior to d-amphetamine challenge measured after 24 hrs; assay type: functional
[2] = tested on: Mus musculus; assay: Neuroleptic activity in ip dosed ICR-DUB mouse assessed as survival administered 16 hrs prior to d-amphetamine challenge measured after 24 hrs; assay type: functional
[3] = tested on: Mus musculus; assay: Neuroleptic activity in ip dosed ICR-DUB mouse assessed as survival administered 2 days prior to d-amphetamine challenge measured after 24 hrs; assay type: functional
[4] = tested on: Mus musculus; assay: Neuroleptic activity in ip dosed ICR-DUB mouse assessed as survival administered 3 days prior to d-amphetamine challenge measured after 24 hrs; assay type: functional
[5] = tested on: Mus musculus; assay: Neuroleptic activity in mouse assessed as suppression of conditioned avoidance behavior by measuring mean correct responses level at 10 mg/kg, ip administered 8 hrs prior to electric shock challenge; assay type: functional; details: route intraperitoneal
How it was run: (§1)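 After 20 s a solenoid pushed each mouse back onto the grid, leaving 5 s to return and avoid the next shock. Trained mice reaching 90–100% correct avoidance (3–5 per group) received 10 mg/kg ip. Twenty trials were run before dosing and at intervals after. Percent correct avoidance per animal was averaged per group.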

[6] = tested on: Mus musculus; assay: Neuroleptic activity in mouse assessed as suppression of conditioned avoidance behavior by measuring mean correct responses level at 10 mg/kg, ip administered 1 day prior to electric shock challenge; assay type: functional; details: route intraperitoneal; how it was run: as §1
[7] = tested on: Mus musculus; assay: Neuroleptic activity in mouse assessed as suppression of conditioned avoidance behavior by measuring mean correct responses level at 10 mg/kg, ip administered 2 days prior to electric shock challenge; assay type: functional; details: route intraperitoneal; how it was run: as §1
[8] = tested on: Mus musculus; assay: Neuroleptic activity in mouse assessed as suppression of conditioned avoidance behavior by measuring mean correct responses level at 10 mg/kg, ip administered 4 hrs prior to electric shock challenge; assay type: functional; details: route intraperitoneal; how it was run: as §1
[9] = tested on: Mus musculus; assay: Neuroleptic activity in mouse assessed as suppression of conditioned avoidance behavior by measuring mean correct responses level at 10 mg/kg, ip administered immediately prior to electric shock challenge; assay type: functional; details: route intraperitoneal; how it was run: as §1
[10] = tested on: Mus musculus; assay: Neuroleptic activity in mouse assessed as suppression of conditioned avoidance behavior by measuring mean correct responses level at 10 mg/kg, ip administered 1 hr prior to electric shock challenge; assay type: functional; details: route intraperitoneal; how it was run: as §1
[11] = tested on: Mus musculus; assay: Neuroleptic activity in mouse assessed as suppression of conditioned avoidance behavior by measuring mean correct responses level at 10 mg/kg, ip administered 2 hrs prior to electric shock challenge; assay type: functional; details: route intraperitoneal; how it was run: as §1
[12] = tested on: Mus musculus; assay: Neuroleptic activity in ip dosed ICR-DUB mouse assessed as survival administered 4 hrs prior to d-amphetamine challenge measured after 24 hrs; assay type: functional
[13] = tested on: Mus musculus; assay: Neuroleptic activity in ip dosed ICR-DUB mouse assessed as survival administered 7 days prior to d-amphetamine challenge measured after 24 hrs; assay type: functional
[14] = tested on: Mus musculus; assay: Neuroleptic activity in mouse assessed as suppression of conditioned avoidance behavior by measuring mean correct responses level at 20 mg/kg, ip administered 7 days prior to electric shock challenge; assay type: functional, organism-based; set-up: dose 20 mg/kg
[15] = tested on: Mus musculus; assay: Neuroleptic activity in ip dosed ICR-DUB mouse assessed as survival administered 4 days prior to d-amphetamine challenge measured after 24 hrs; assay type: functional
[16] = tested on: Mus musculus; assay: Neuroleptic activity in ip dosed ICR-DUB mouse assessed as survival administered 5 days prior to d-amphetamine challenge measured after 24 hrs; assay type: functional
[17] = tested on: Mus musculus; assay: Neuroleptic activity in mouse assessed as suppression of conditioned avoidance behavior by measuring mean correct responses level at 10 mg/kg, ip administered 3 days prior to electric shock challenge; assay type: functional; details: route intraperitoneal; how it was run: as §1
[18] = tested on: Mus musculus; assay: Toxicity in ICR-DUB mouse assessed as depression at 60 mg/kg, ip measured for 5 days; assay type: organism-based; set-up: dose 60 mg/kg, route intraperitoneal; details: in vivo, 120 h
[19] = tested on: Mus musculus; assay: Toxicity in ICR-DUB mouse assessed as reduction in food intake at 60 mg/kg, ip; assay type: organism-based; set-up: dose 60 mg/kg, route intraperitoneal; details: in vivo
[20] = tested on: Mus musculus; assay: Toxicity in ICR-DUB mouse assessed as grooming of coat at 60 mg/kg, ip; assay type: organism-based; set-up: dose 60 mg/kg, route intraperitoneal; details: in vivo
[21] = tested on: Mus musculus; assay: Neuroleptic activity in mouse assessed as suppression of conditioned avoidance behavior by measuring mean correct responses level at 10 mg/kg, ip administered 4 days prior to electric shock challenge; assay type: functional; details: route intraperitoneal; how it was run: as §1
[22] = tested on: Mus musculus; assay: Toxicity in ICR-DUB mouse assessed as grooming at 50 mg/kg, ip measured during first 24 hrs; assay type: organism-based; set-up: dose 50 mg/kg, route intraperitoneal; details: in vivo
[23] = tested on: Mus musculus; assay: Neuroleptic activity in ip dosed ICR-DUB mouse assessed as survival administered 6 days prior to d-amphetamine challenge measured after 24 hrs; assay type: functional
[24] = tested on: Mus musculus; assay: Toxicity in ICR-DUB mouse assessed as CNS depression at 50 mg/kg, ip measured for 24 hrs; assay type: organism-based; set-up: dose 50 mg/kg, route intraperitoneal; details: in vivo
[25] = tested on: Mus musculus; assay: Toxicity in ICR-DUB mouse assessed as mild sedation at 50 mg/kg, ip measured for 6 days; assay type: organism-based; set-up: dose 50 mg/kg, route intraperitoneal; details: in vivo, 144 h
[26] = tested on: Mus musculus; assay: Toxicity in ICR-DUB mouse assessed as body weight loss at 50 mg/kg, ip; assay type: organism-based; set-up: dose 50 mg/kg, route intraperitoneal; details: in vivo
[27] = tested on: Mus musculus; assay: Toxicity in ICR-DUB mouse assessed as grooming at 50 mg/kg, ip; assay type: organism-based; set-up: dose 50 mg/kg, route intraperitoneal; details: in vivo

SMILES | ED50 [1] [mg/kg] | ED50 [2] [mg/kg] | ED50 [3] [mg/kg] | ED50 [4] | Activity [5] [%] | Activity [6] [%] | Activity [7] [%] | Activity [8] [%] | Activity [9] [%] | Activity [10] [%] | Activity [11] [%] | ED50 [12] [mg/kg] | ED50 [13] | ED50 [15] [mg/kg] | ED50 [16] | further results
O=C(CCCN1CCC(O)(c2ccc(Cl)cc2)CC1)c1ccc(F)cc1 [HALOPERIDOL] | 0.09 | 0.58 | 16 | Active |  |  |  |  |  |  |  |  |  |  |  | 
CN(C)CCCN1c2ccccc2Sc2ccc(Cl)cc21 [CHLORPROMAZINE] | 0.28 | 3.65 | > 32 | Active | 72 | 88 | 95 | 37 | 96 | 42 | 28 |  |  |  |  | 
O.O=C(O)/C=C/C(=O)O.O=C(c1ccc(F)cc1)C1CCN(CCCN2c3ccccc3Sc3ccccc32)CC1 | 0.94 | 1.27 | 12.1 | > 50 mg/kg | 93 | 87 | 98 | 75 | 97 | 63 | 70 | 0.35 | inactive |  |  | 
OC1(c2ccc(Cl)c(C(F)(F)F)c2)CCN(CCCC(c2ccc(F)cc2)c2ccc(F)cc2)CC1 [PENFLURIDOL] | 1.28 | 1.52 | 3 | 17 mg/kg |  |  |  |  |  |  |  | 1.82 |  | 47.5 | Active | Activity [14]: Active
CC(=O)c1ccc2c(c1)N(CCCN1CCC(C(=O)c3ccc(F)cc3)CC1)c1ccccc1S2.O.O=C(O)/C=C/C(=O)O |  |  | 22.5 | 17.5 mg/kg | 55 | 55 | 95 | 43 | 95 | 73 | 61 |  | inactive | > 64 | 60 mg/kg | Activity [17]: 100%
O=C(O)/C=C/C(=O)O.O=C(c1ccc(F)cc1)C1CCN(CCCN2c3ccccc3Sc3ccc(Cl)cc32)CC1 | 0.17 | 0.72 | 4.6 | 8.8 mg/kg | 40 | 57 | 95 | 32 | 96 | 80 | 38 | 0.53 | inactive | 20.9 | > 60 mg/kg | Activity [18]: Toxic; Activity [19]: Toxic; Activity [20]: Toxic
O=C(c1ccc(Cl)c(Cl)c1)C1CCN(CCCN2c3ccccc3Sc3ccc(Cl)cc32)CC1 | > 16 |  |  |  | 95 | 93 |  | 92 | 97 | 97 | 97 |  | inactive |  |  | 
O=C(O)/C=C/C(=O)O.O=C(c1ccc(F)cc1)C1CCN(CCCN2c3ccccc3Sc3ccc(C(F)(F)F)cc32)CC1 [DUOPERONE FUMARATE] |  |  | 4.7 | 15.2 mg/kg | 45 | 58 | 58 | 80 | 92 | 98 | 88 |  | 45.5 mg/kg | 27 | 28.4 mg/kg | Activity [17]: 58%; Activity [21]: 95%; Activity [22]: Toxic; ED50 [23]: 26.5 mg/kg; Activity [24]: Toxic; Activity [25]: Toxic; Activity [26]: Non-toxic; Activity [27]: Non-toxic
